Assays:
Type in all cases: functional
CAKI-1 = experiment: Growth inhibition of human CAKI-1 cells after 48 hrs by sulforhodamine B assay; conditions: CAKI-1, 48 h
In short: (§1)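 NCI-60 panel screen. Cells were exposed for 48 h at five concentrations between 10 nM and 100 μM. Cellular protein was read by sulforhodamine B staining, and GI50 and total growth inhibition (TGI) concentrations were derived.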

HOP-62 = experiment: Growth inhibition of human HOP62 cells after 48 hrs by sulforhodamine B assay; conditions: HOP-62, 48 h; in short: as §1
SN12C [1] = experiment: Growth inhibition of human SN12C cells at 10 uM after 48 hrs by sulforhodamine B assay relative to control; conditions: read-out: GI
In short: (§2)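 NCI-60 human cancer cell line screen, single-dose pass: cells exposed to 10 μM for 48 h. Cellular protein content read out by sulforhodamine B staining, and growth inhibition expressed relative to untreated control.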

UACC-62 = experiment: Growth inhibition of human UACC62 cells at 10 uM after 48 hrs by sulforhodamine B assay relative to control; conditions: UACC-62, 48 h, read-out: GI
In short: (§3)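 NCI-60 human cancer cell line screen, single dose of 10 μM for 48 h. Cellular protein content read by sulforhodamine B staining; growth inhibition expressed relative to untreated control.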

MOLT-4 = experiment: Growth inhibition of human MOLT4 cells after 48 hrs by sulforhodamine B assay; conditions: MOLT-4, 48 h
In short: (§4)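 NCI-60 panel follow-up: five concentrations from 10 nM to 100 μM, 48 h exposure. Growth read by sulforhodamine B protein staining. GI50 derived from the concentration-response, with the concentration for total growth inhibition (TGI) also recorded when below 100 μM.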

BT-549 = experiment: Growth inhibition of human BT549 cells after 48 hrs by sulforhodamine B assay; conditions: BT-549, 48 h; in short: as §1
NCI-H460 = experiment: Growth inhibition of human NCI-H460 cells at 10 uM after 48 hrs by sulforhodamine B assay relative to control; conditions: NCI-H460, 48 h, read-out: GI; in short: as §2
HT-29 [2] = experiment: Growth inhibition of human HT-29 cells at 10 uM after 48 hrs by sulforhodamine B assay relative to control; conditions: HT-29, 48 h, read-out: GI
In short: (§5)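 NCI-60 single-dose screen at 10 μM for 48 h. Percent growth inhibition was measured by sulforhodamine B staining of cellular protein.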

SF-268 = experiment: Growth inhibition of human SF268 cells at 10 uM after 48 hrs by sulforhodamine B assay relative to control; conditions: SF-268, 48 h, read-out: GI; in short: as §2
SNB-75 = experiment: Growth inhibition of human SNB75 cells at 10 uM after 48 hrs by sulforhodamine B assay relative to control; conditions: SNB-75, 48 h, read-out: GI; in short: as §3
HCT-15 [3] = experiment: Growth inhibition of human HCT15 cells after 48 hrs by sulforhodamine B assay; conditions: HCT-15, 48 h; in short: as §1
UO-31 = experiment: Growth inhibition of human UO31 cells after 48 hrs by sulforhodamine B assay; conditions: UO-31, 48 h
In short: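 NCI-60 panel cells treated at five concentrations from 10 nM to 100 μM for 48 h. Read-out by sulforhodamine B protein stain. GI50 and total growth inhibition (TGI, if below 100 μM) taken from the concentration-response data.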

OVCAR-8 = experiment: Growth inhibition of human OVCAR8 cells after 48 hrs by sulforhodamine B assay; conditions: OVCAR-8, 48 h; in short: as §4
SK-MEL-28 = experiment: Growth inhibition of human SK-MEL-28 cells at 10 uM after 48 hrs by sulforhodamine B assay relative to control; conditions: SK-MEL-28, 48 h, read-out: GI; in short: as §2
OVCAR-3 = experiment: Growth inhibition of human OVCAR3 cells after 48 hrs by sulforhodamine B assay; conditions: OVCAR-3, 48 h; in short: as §4
M14 = experiment: Growth inhibition of human M14 cells after 48 hrs by sulforhodamine B assay; conditions: M14, 48 h; in short: as §1
HOP-92 = experiment: Growth inhibition of human HOP92 cells at 10 uM after 48 hrs by sulforhodamine B assay relative to control; conditions: HOP-92, 48 h, read-out: GI; in short: as §5
786-0 [4] = experiment: Growth inhibition of human 786-0 cells at 10 uM after 48 hrs by sulforhodamine B assay relative to control; conditions: 786-0, 48 h, read-out: GI; in short: as §5
IGROV-1 = experiment: Growth inhibition of human IGROV1 cells after 48 hrs by sulforhodamine B assay; conditions: IGROV-1, 48 h; in short: as §1
SN12C [5] = experiment: Growth inhibition of human SN12C cells after 48 hrs by sulforhodamine B assay; in short: as §4
OVCAR-4 [6] = experiment: Growth inhibition of human OVCAR4 cells at 10 uM after 48 hrs by sulforhodamine B assay relative to control; conditions: OVCAR-4, 48 h, read-out: GI; in short: as §2
HT-29 [7] = experiment: Growth inhibition of human HT-29 cells after 48 hrs by SRB assay; conditions: HT-29, 48 h
In short: (§6)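 In-house assay. Cells were seeded into 96-well plates at a density for exponential growth and treated with a concentration range for 48 h. They were then fixed in 10% (w/v) TCA and stained with sulforhodamine B. The 50% growth-inhibitory concentration relative to control cells was calculated as the mean of three repeats ± standard deviation.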

HCT-15 [8] = experiment: Growth inhibition of human HCT15 cells at 10 uM after 48 hrs by sulforhodamine B assay relative to control; conditions: HCT-15, 48 h, read-out: GI; in short: as §5
HCT-116 = experiment: Growth inhibition of human HCT116 cells after 48 hrs by sulforhodamine B assay; conditions: HCT-116, 48 h; in short: as §1
NCI-H226 = experiment: Growth inhibition of human NCI-H226 cells after 48 hrs by sulforhodamine B assay; conditions: NCI-H226, 48 h; in short: as §4
COLO 205 = experiment: Growth inhibition of human COLO205 cells at 10 uM after 48 hrs by sulforhodamine B assay relative to control; conditions: COLO 205, 48 h, read-out: GI; in short: as §5
786-0 [9] = experiment: Growth inhibition of human 786-0 cells after 48 hrs by sulforhodamine B assay; conditions: 786-0, 48 h; in short: as §1
OVCAR-4 [10] = experiment: Growth inhibition of human OVCAR4 cells after 48 hrs by sulforhodamine B assay; conditions: OVCAR-4, 48 h; in short: as §4
MDA-MB-435 [11] = experiment: Growth inhibition of human MDA-MB-435 cells after 48 hrs by sulforhodamine B assay; conditions: MDA-MB-435, 48 h; in short: as §1
HL-60(TB) = experiment: Growth inhibition of human HL-60(TB) cells after 48 hrs by sulforhodamine B assay; conditions: HL-60, 48 h
In short: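 NCI-60 human cancer cell line screen, five concentrations from 10 nM to 100 μM. Growth measured by sulforhodamine B staining of cellular protein content. GI50 derived, with TGI where reached below 100 μM.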

A498 = experiment: Growth inhibition of human A498 cells after 48 hrs by SRB assay; conditions: A498, 48 h; in short: as §6
MDA-MB-435 [12] = experiment: Growth inhibition of human MDA-MB-435 cells at 10 uM after 48 hrs by sulforhodamine B assay relative to control; conditions: MDA-MB-435, 48 h, read-out: GI; in short: as §2
NCI/ADR-RES = experiment: Growth inhibition of human NCI-ADR-RES cells after 48 hrs by sulforhodamine B assay; in short: as §4

SMILES	GI50 (CAKI-1)	GI50 (HOP-62)	inhibition of growth at 10 µM (SN12C [1])	inhibition of growth at 10 µM (UACC-62)	GI50 (MOLT-4)	GI50 (BT-549)	inhibition of growth at 10 µM (NCI-H460)	inhibition of growth at 10 µM (HT-29 [2])	inhibition of growth at 10 µM (SF-268)	inhibition of growth at 10 µM (SNB-75)	GI50 (HCT-15 [3])	GI50 (UO-31)	GI50 (OVCAR-8)	inhibition of growth at 10 µM (SK-MEL-28)	GI50 (OVCAR-3)	GI50 (M14)	inhibition of growth at 10 µM (HOP-92)	inhibition of growth at 10 µM (786-0 [4])	GI50 (IGROV-1)	GI50 (SN12C [5])	also measured
Cc1noc(C)c1-c1cc(O)cc(C(O)c2ccccc2)c1 (stereo unspecified)	4.58 µM	4.89 µM	25.5%	68.5%	17.9 µM	28.2 µM	32.8%	65.4%	28.5%	113%	3.52 µM	4.58 µM	8.33 µM	38.8%	6.64 µM	4.48 µM	74.4%	45.2%	23.2 µM	3.99 µM	TGI (MOLT-4): 80.7 µM; inhibition of growth at 10 µM (OVCAR-4 [6]): 67.5%; GI50 (HT-29 [7]): 4.54 to 5.79 µM; inhibition of growth at 10 µM (HCT-15 [8]): 63.3%; GI50 (HCT-116): 7.08 µM; GI50 (NCI-H226): 21.3 µM; inhibition of growth at 10 µM (COLO 205): 62.9%; GI50 (786-0 [9]): 27.1 µM; GI50 (OVCAR-4 [10]): 6.35 µM; GI50 (MDA-MB-435 [11]): 3.48 µM; GI50 (HL-60(TB)): 2.17 µM; TGI (HL-60(TB)): 22.7 µM; GI50 (A498): 1.58 to 2.6 µM; TGI (A498): 20.3 µM; inhibition of growth at 10 µM (MDA-MB-435 [12]): 56.1%; GI50 (NCI/ADR-RES): 6.32 µM
COc1ccccc1S(=O)(=O)Nc1ccc2c(c1)CN(C)C(=O)N2	3.6 µM	2.5 µM	46.8%	70.7%	10.5 µM	14.8 µM	44.2%	77.2%	27.1%	82.5%	3.2 µM	1.1 µM	9.1 µM	51.1%	4 µM	2.9 µM	97.6%	27.3%	6.3 µM	6.8 µM	TGI (OVCAR-3): 87.1 µM; inhibition of growth at 10 µM (OVCAR-4 [6]): 56.9%; GI50 (HT-29 [7]): 3 µM; inhibition of growth at 10 µM (HCT-15 [8]): 59.2%; GI50 (HCT-116): 4.5 µM; GI50 (NCI-H226): 14.1 µM; inhibition of growth at 10 µM (COLO 205): 61.6%; GI50 (786-0 [9]): 12 µM; GI50 (OVCAR-4 [10]): 6.3 µM; GI50 (MDA-MB-435 [11]): 2.6 µM; GI50 (HL-60(TB)): 3.4 µM; GI50 (A498): 1.8 µM; TGI (A498): 6 µM; inhibition of growth at 10 µM (MDA-MB-435 [12]): 65.8%; GI50 (NCI/ADR-RES): 17.4 µM

Reference: ChEMBL document CHEMBL4118192, “BET bromodomain ligands: Probing the WPF shelf to improve BRD4 bromodomain affinity and metabolic stability” (Bioorg Med Chem, 2018)
